Data from ChEMBL document CHEMBL1287642, “Synthesis, antiviral activity and cytotoxicity evaluation of Schiff bases of some 2-phenyl quinazoline-4(3)H-ones” (Eur J Med Chem, 2010).
Converted amounts (≈) assume the structure as drawn.

Experiments:
[1] = test system: Mammalian orthoreovirus 1; experiment: Antiviral activity against Reovirus-1 infected in african green monkey Vero cells assessed as protection against virus-induced cytopathogenicity after 2 days; assay type: functional, organism-based; conditions: Mammalian orthoreovirus 1, Vero, 48 h
Influenza A virus [2] = experiment: Antiviral activity against influenza A virus H1N1 infected in MDCK cells assessed as cell viability at 100 ug/ml after 2 days by MTS assay; assay type: functional, organism-based
Influenza A virus [3] = experiment: Antiviral activity against Influenza A virus H3N2 infected in MDCK cells assessed as protection against virus-induced cytopathogenicity at 100 ug/ml after 2 days; assay type: functional, organism-based
Procedure, shortened: (§1)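 Infected MDCK cells were treated. […] N.A. means not active at the highest concentration tested or at a subtoxic concentration.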

Human respirovirus 3 = experiment: Antiviral activity against Para influenza-3 virus infected in african green monkey Vero cells assessed as protection against virus-induced cytopathogenicity after 2 days; assay type: functional, organism-based; conditions: Human respirovirus 3, Vero, 48 h
[4] = test system: Vesicular stomatitis virus; experiment: Antiviral activity against Vesicular stomatitis virus infected in human HEL cells assessed as protection against virus-induced cytopathogenicity after 2 days; assay type: functional, organism-based; conditions: 48 h
[5] = test system: Vesicular stomatitis virus; experiment: Antiviral activity against Vesicular stomatitis virus infected in human HeLa cells assessed as protection against virus-induced cytopathogenicity after 2 days; assay type: functional, organism-based; conditions: 48 h
Felid alphaherpesvirus 1 = experiment: Antiviral activity against Feline herpes virus infected in cat CRFK cells assessed as protection against virus-induced cytopathogenicity after 2 days by MTS assay; assay type: functional, organism-based; conditions: Felid alphaherpesvirus 1, CRFK, 48 h
Human alphaherpesvirus 1 [6] = experiment: Antiviral activity against Herpes simplex virus-1 KOS infected in human HEL cells assessed as protection against virus-induced cytopathogenicity after 2 days; assay type: functional, organism-based; conditions: Human alphaherpesvirus 1, KOS, 48 h
[7] = Cytotoxicity against human HEL cells assessed as minimum concentration required to cause microscopically detectable alteration after 2 days; assay type: cell-based; conditions: read-out: Activity
MDCK = experiment: Cytotoxicity against MDCK cells by MTS assay; assay type: cell-based, Canis lupus familiaris; conditions: dog, mdck
Procedure, shortened: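 In Madin Darby canine kidney cells, the 50% cytotoxic concentration was derived from cell viability measured by the colorimetric formazan-based MTS assay.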

[8] = Cytotoxicity against cat CRFK cells by MTS assay; assay type: cell-based, Felis catus
Procedure, shortened: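 In uninfected CRFK cells, the 50% cytotoxic concentration was derived from cell viability measured by the colorimetric formazan-based MTS assay.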

[9] = Cytotoxicity against MDCK cells assessed as minimum concentration required to cause microscopically detectable alteration after 2 days; assay type: cell-based, Canis lupus familiaris; conditions: dog, read-out: Activity
Human alphaherpesvirus 1 [10] = experiment: Antiviral activity against acyclovir-resistant TK deficient Herpes simplex virus-1 KOS infected in human HEL cells assessed as protection against virus-induced cytopathogenicity after 2 days; assay type: functional, organism-based; conditions: Human alphaherpesvirus 1, KOS, 48 h
[11] = test system: Feline infectious peritonitis virus; experiment: Antiviral activity against Feline coronavirus FIPV infected in cat CRFK cells assessed as protection against virus-induced cytopathogenicity after 2 days by MTS assay; assay type: functional, cell-based; conditions: Alphacoronavirus 1, CRFK, 48 h
Influenza A virus [12] = experiment: Antiviral activity against Influenza A virus H3N2 infected in MDCK cells assessed as cell viability at 100 ug/ml after 2 days by MTS assay; assay type: functional, organism-based
Influenza B virus [13] = experiment: Antiviral activity against influenza B virus infected in MDCK cells assessed as cell viability at 100 ug/ml after 2 days by MTS assay; assay type: functional, organism-based
Coxsackievirus B4 [14] = experiment: Antiviral activity against Coxsackie virus B4 infected in african green monkey Vero cells assessed as protection against virus-induced cytopathogenicity after 2 days; assay type: functional, organism-based; conditions: Enterovirus B, 48 h
Influenza B virus [15] = experiment: Antiviral activity against influenza B virus infected in MDCK cells assessed as protection against virus-induced cytopathogenicity at 100 ug/ml after 2 days; assay type: functional, organism-based; procedure, shortened: as §1
[16] = Cytotoxicity against african green monkey Vero cells assessed as minimum concentration required to cause microscopically detectable alteration after 2 days; assay type: cell-based; conditions: chlorocebus sabaeus, read-out: Activity
Influenza A virus [17] = experiment: Antiviral activity against influenza A virus H1N1 infected in MDCK cells assessed as protection against virus-induced cytopathogenicity at 100 ug/ml after 2 days; assay type: functional, organism-based; procedure, shortened: as §1
[18] = test system: Respiratory syncytial virus; experiment: Antiviral activity against Respiratory syncytial virus infected in human HeLa cells assessed as protection against virus-induced cytopathogenicity after 2 days; assay type: functional, organism-based; conditions: 48 h
Coxsackievirus B4 [19] = experiment: Antiviral activity against Coxsackie virus B4 infected in human HeLa cells assessed as protection against virus-induced cytopathogenicity after 2 days; assay type: functional, organism-based; conditions: Enterovirus B, 48 h
Human alphaherpesvirus 2 = experiment: Antiviral activity against Herpes simplex virus-2 G infected in human HEL cells assessed as protection against virus-induced cytopathogenicity after 2 days; assay type: functional, organism-based; conditions: Human alphaherpesvirus 2, strain G, 48 h
[20] = Cytotoxicity against human HeLa cells assessed as minimum concentration required to cause microscopically detectable alteration after 2 days; assay type: cell-based; conditions: read-out: Activity
Punta Toro virus = experiment: Antiviral activity against Punta Toro virus infected in african green monkey Vero cells assessed as protection against virus-induced cytopathogenicity after 2 days; assay type: functional, organism-based; conditions: 48 h
Sindbis virus = experiment: Antiviral activity against Sindbis virus infected in african green monkey Vero cells assessed as protection against virus-induced cytopathogenicity after 2 days; assay type: functional, organism-based; conditions: 48 h

| SMILES | EC50 [1] [µg/mL] | EC50 (Influenza A virus [2]) | EC50 (Influenza A virus [3]) | EC50 (Human respirovirus 3) [µg/mL] | EC50 [4] [µg/mL] | EC50 (Felid alphaherpesvirus 1) [µg/mL] | EC50 (Human alphaherpesvirus 1 [6]) [µg/mL] | MCC at 48 h [7] [µg/mL] | EC50 (Human alphaherpesvirus 1 [10]) [µg/mL] | EC50 [11] [µg/mL] | EC50 (Influenza A virus [12]) | EC50 (Influenza B virus [13]) | EC50 (Influenza B virus [15]) | EC50 (Influenza A virus [17]) | EC50 (Coxsackievirus B4 [19]) [µg/mL] | EC50 (Human alphaherpesvirus 2) [µg/mL] | CC50 ([8]; CRFK cells, read-out: CC50) [µg/mL] | other results |
| --- | --- | --- | --- | --- | --- | --- | --- | --- | --- | --- | --- | --- | --- | --- | --- | --- | --- | --- |
| COc1ccc(/C=N/n2c(-c3ccccc3)nc3ccccc3c2=O)cc1O | > 20 | Not Active | Not Active | > 20 | > 20 | > 20 | > 20 | 100 | > 20 | > 20 | Not Active | Not Active | Not Active | Not Active | > 4 | > 20 | – | EC50 [5]: > 4 µg/mL; CC50 (MDCK): 47.4 µg/mL (≈ 128 µM); CC50 ([8]; crfk): 42.7 µg/mL (≈ 115 µM); MCC at 48 h [9]: 20 µg/mL; EC50 (Coxsackievirus B4 [14]): > 20 µg/mL; MCC at 48 h [16]: 100 µg/mL; EC50 [18]: > 4 µg/mL; MCC at 48 h [20]: 20 µg/mL; EC50 (Punta Toro virus): > 20 µg/mL; EC50 (Sindbis virus): > 20 µg/mL |
| CN(C)c1ccc(/C=N/n2c(-c3ccccc3)nc3ccccc3c2=O)cc1 | > 20 | Not Active | Not Active | > 20 | > 20 | > 100 | – | – | > 20 | – | Not Active | Not Active | Not Active | Not Active | > 20 | – | – | – |
| O=c1c2ccccc2nc(-c2ccccc2)n1/N=C/c1cccc([N+](=O)[O-])c1 | > 4 | Not Active | Not Active | > 4 | > 20 | > 4 | > 20 | ≥ 20 | > 20 | > 4 | Not Active | Not Active | Not Active | Not Active | > 4 | > 20 | – | EC50 [5]: > 4 µg/mL; CC50 (MDCK): > 100 µg/mL; CC50 ([8]; crfk): 13.8 µg/mL (≈ 37.3 µM); MCC at 48 h [9]: 20 µg/mL; EC50 (Coxsackievirus B4 [14]): > 4 µg/mL; MCC at 48 h [16]: 20 µg/mL; EC50 [18]: > 4 µg/mL; MCC at 48 h [20]: 20 µg/mL; EC50 (Punta Toro virus): > 4 µg/mL; EC50 (Sindbis virus): > 4 µg/mL |
| CC(=O)N[C@H]1[C@H](OOP(=O)(O)OP(=O)(O)OC[C@H]2O[C@@H](n3ccc(=O)[nH]c3=O)[C@H](O)[C@@H]2O)O[C@H](CO)[C@@H](O)[C@@H]1O[C@](C)(OP(=O)(O)O)C(=O)O | – | – | – | – | – | 53.1 (≈ 67.1 µM) | – | – | – | 11.7 (≈ 14.8 µM) | – | – | – | – | – | – | > 100 | – |
| Nc1ccn(C[C@@H](CO)OCP(=O)(O)O)c(=O)n1.O.O [CIDOFOVIR] | – | – | – | – | > 250 | – | – | > 250 | – | – | – | – | – | – | – | – | – | – |
| O=c1[nH]c(=O)n([C@H]2C[C@H](O)[C@@H](CO)O2)cc1/C=C/Br [BRIVUDINE] | – | – | – | – | > 250 | – | – | > 250 | – | – | – | – | – | – | – | 50 (≈ 150 µM) | – | – |
| N=C(N)NCCC[C@H](N)C(=O)O [ARGININE] | – | – | – | – | – | 1.6 (≈ 9.18 µM) | – | – | – | 2.6 (≈ 14.9 µM) | – | – | – | – | – | – | > 100 | – |
| Nc1nc2c(ncn2COC(CO)CO)c(=O)[nH]1 [GANCICLOVIR] | – | – | – | – | > 100 | 0.8 (≈ 3.13 µM) | 0.05 (≈ 0.196 µM) | > 100 | 2 (≈ 7.84 µM) | > 100 | – | – | – | – | – | 0.07 (≈ 0.274 µM) | > 100 | – |
